Calls of active or inactive are those of the source. The calls are words filed in the database; no cut-off is given here.
Key:
[1] = test system: cerebellar granule cells (mouse); assay: Cytotoxicity against cerebellar granule neurons at 250 nM by MTT assay after 24 hrs
[2] = Increase in cytosolic calcium concentration in cerebellar granule cell in calcium free medium at 1 uM; format: functional, cell-based; settings: Mus musculus
Method in brief: (§1)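 Cultured mouse cerebellar granule cells co-loaded with Fura-2 AM (1 µM) and BCECF-AM (0.5 µM), 10 min at 37 °C, imaged by epifluorescence microscopy in a 37 °C open-bath chamber. Compound applied in calcium-free buffer (pH 7.4) before calcium was restored, or added directly in calcium-containing medium. [Ca2+]c calibrated by the Grynkiewicz method. Means ± SEM of 3-4 experiments in duplicate.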

[3] = test system: cerebellar granule cells (mouse); assay: Increase in cytosolic calcium concentration in cerebellar granule cells in presence of calcium at 1 uM
[4] = Increase in cytosolic calcium concentration in cerebellar granule cells in presence of calcium at 1 uM; format: functional; settings: Mus musculus
Method in brief: as §1

[5] = Decrease in intracellular pH in cerebellar granule cells in calcium free medium at 1 uM; format: functional
Method in brief: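 Single-cell imaging at 37 °C in an open-bath chamber, drug buffers at pH 7.4. Compound added in calcium-free buffer, then calcium restored, or added in calcium-containing buffer. Read-out is the 490/440 excitation ratio at 530 nm emission from 25-30 cells per coverslip, converted to pH by nigericin in situ calibration (pH 6-9). Three to five independent experiments, each in duplicate.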

[6] = Effect on intracellular pH in presence of calcium in cerebellar granule cells at 1 uM; format: functional, cell-based; settings: Mus musculus
Method in brief: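 530-nm emission ratio at 490/440 excitation from 25-30 cells per coverslip, converted to pH by nigericin in situ calibration (pH 6-9). Tested in calcium-free medium then after calcium restoration, or in calcium-containing medium; drug buffer pH 7.4.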

[7] = Cytotoxicity against cerebellar granule neurons by MTT assay; settings: mouse, cerebellar granule neurone
Method in brief: (§2)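 Primary cerebellar granule cells from 7-day-old Swiss mouse cerebella, cultured 8-11 days in DMEM with 25 mM KCl and 10% fetal calf serum; cytosine arabinoside (20 µM) against glia. Compound added in culture medium for 4, 8 or 24 h (0.5-250 nM range; fragments 24 h at 250 nM). MTT (500 µg/mL, 30 min, Locke's buffer), SDS lysis, formazan absorbance at 590. Means ± SEM.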

COLO = assay: Cytotoxicity against cerebellar granule neurons at 250 nM by MTT assay after 4 hrs; format: functional, Mus musculus
Method in brief: (§3)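 Primary cerebellar granule cells from 7-day-old Swiss mice, cultured 8-11 days in KCl (25 mM) DMEM with 10% fetal calf serum and cytosine arabinoside. Exposed in culture medium to compound (0.5-250 nM range; fragments 250 nM) for 4, 8 or 24 h at 37 °C. Then MTT 500 µg/mL in Locke's buffer for 30 min, SDS lysis, formazan read at 590. IC50 given with 95% confidence intervals.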

[8] = Cytotoxicity against cerebellar granule neurons by MTT assay after 8 hrs; design: species or system Mus musculus, Cerebellar granule neurone
Method in brief: as §3

[9] = Cytotoxicity against cerebellar granule neurons by MTT assay after 24 hrs; design: species or system Mus musculus, Cerebellar granule neurone
Method in brief: as §3

[10] = Cytotoxicity assessed as effect on viability of cerebellar granule neurons at 100 nM by MTT assay after 4 hrs; design: species or system Cerebellar granule neurone; settings: mouse, read-out: Activity
Method in brief: as §2

[11] = Mus musculus, Cerebellar granule neurone
[12] = mouse, cerebellar granule neurone

C[C@@H]1C[C@H]2O[C@H](CO)C[C@H]2O[C@@]12CC[C@]1(CC=C[C@@H](/C=C/CCC(=O)O)O1)O2
Activity [1]: 100.32%
Activity [2]: inactive
Activity [3]: 100 nM

C[C@H]1CN[C@]2(C[C@H]3O[C@]4(CC(=O)O)C[C@@H](C)C[C@H](O4)[C@H]3O2)[C@@H](C)C1 (single isomer, unassigned)
Activity [4]: inactive
Activity [1]: 110.15%
Activity [2]: inactive
Activity ([5]; Mus musculus): inactive
Activity [6]: inactive

C=C(C[C@]12C[C@@H](C)C[C@H](O1)[C@H]1O[C@]3(C[C@H]1O2)NC[C@H](C)C[C@@H]3C)[C@H]1O[C@@](O)([C@H](O)[C@@H]2C[C@H]3O[C@@]4(CC[C@]5(CC=C[C@@H](/C=C/CCC(=O)O)O5)O4)[C@H](C)C[C@H]3O2)[C@H](C)C[C@@H]1C
Activity [4]: Active
Activity [7]: Dose-dependent effect and tde
Activity [2]: inactive
Activity (COLO): 40%
Activity [5]: -0.15
IC50 [8, 11]: 0.032 µM
Activity [8, 12]: 90%
IC50 [9, 11]: 0.00087 µM
Activity [9, 12]: 85%
viability at 4 h, 0.1 µM [10]: 40%
Activity [6]: inactive

C=C(CO)[C@H]1O[C@@](O)([C@H](O)[C@@H]2C[C@H]3O[C@@]4(CC[C@]5(CC=C[C@@H](/C=C/CCC(=O)O)O5)O4)[C@H](C)C[C@H]3O2)[C@H](C)C[C@@H]1C
Activity [1]: 99.09%
Activity [3]: 200 nM

C[C@H]1C[C@H]2O[C@H](CO)C[C@H]2O[C@]12CC[C@@]1(CC=C[C@H](/C=C/CCC(=O)O)O1)O2
Activity [1]: 98.29%
Activity [3]: 150 nM

C[C@H]1C[C@@H]2O[C@@H](CO)C[C@@H]2O[C@]12CC[C@@]1(CC=C[C@H](/C=C/CCC(=O)O)O1)O2
Activity [1]: 83.66%
Activity [3]: 150 nM

COC(=O)[C@H](NC(=O)C[C@@]12C[C@@H](C)C[C@H](O1)[C@H]1O[C@]3(C[C@H]1O2)NC[C@H](C)C[C@@H]3C)c1ccccc1
Activity [4]: inactive
Activity [1]: 99.25%
Activity [2]: inactive
Activity ([5]; Mus musculus): inactive
Activity [6]: inactive

COC(=O)[C@H](NC(=O)C[C@]12C[C@H](C)C[C@@H](O1)[C@@H]1O[C@@]3(C[C@@H]1O2)NC[C@@H](C)C[C@H]3C)c1ccccc1
Activity [4]: inactive
Activity [1]: 99.4%
Activity [2]: inactive
Activity ([5]; Mus musculus): inactive
Activity [6]: inactive

COC(=O)[C@@H](NC(=O)C[C@@]12C[C@@H](C)C[C@H](O1)[C@H]1O[C@]3(C[C@H]1O2)NC[C@H](C)C[C@@H]3C)c1ccccc1 (single isomer, unassigned)
Activity [4]: inactive
Activity [1]: 90.49%
Activity [2]: inactive
Activity ([5]; Mus musculus): inactive
Activity [6]: inactive

C=C(CO)[C@H]1O[C@@](O)([C@@H](O)[C@H]2C[C@@H]3O[C@]4(CC[C@@]5(CC=C[C@H](/C=C/CCC(=O)O)O5)O4)[C@@H](C)C[C@@H]3O2)[C@H](C)C[C@@H]1C
Activity [1]: 100.57%
Activity [2]: inactive
Activity [3]: 250 nM

COC(=O)[C@@H](NC(=O)C[C@]12C[C@H](C)C[C@@H](O1)[C@@H]1O[C@@]3(C[C@@H]1O2)NC[C@@H](C)C[C@H]3C)c1ccccc1 (single isomer, unassigned)
Activity [4]: inactive
Activity [1]: 90.02%
Activity [2]: inactive
Activity [6]: inactive

C[C@@H]1CN[C@@]2(C[C@@H]3O[C@@]4(CC(=O)O)C[C@H](C)C[C@@H](O4)[C@@H]3O2)[C@H](C)C1
Activity [4]: inactive
Activity [1]: 84.95%
Activity [2]: inactive
Activity ([5]; Mus musculus): inactive
Activity [6]: inactive

C[C@@H]1C[C@H]2O[C@H](CO)C[C@H]2O[C@]12CC[C@@]1(CC=C[C@H](/C=C/CCC(=O)O)O1)O2
Activity [1]: 102.59%
Activity [2]: inactive
Activity [3]: 130 nM

Reference: ChEMBL document CHEMBL1139842, “Effects of azaspiracid-1, a potent cytotoxic agent, on primary neuronal cultures. A structure-activity relationship study” (J Med Chem, 2007)
